High-throughput results deposited in PubChem by several laboratories.
VLA-4 inh: inhibition in a human VLA-4 binding assay; P13612; VLA-4 expressing cells, ligand binding flow cytometry; inhibition, % (about 7 µM as worked out from the volumes in the protocol); 330,000 compounds, 0.2% hits; AID 2557; in the data active = inhibition above about 50%
NR2E3 ag-1: agonists of human NR2E3 nuclear receptor; Q9Y5X4; inhibition of corepressor binding, % at 3.98 µM; CHO-S Gal4-NCOR/VP16-NR2E3 two-hybrid, luciferase; 360,000 compounds, 0.35% hits;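 active = inhibition above the mean of all tested compounds plus 3 SD, cut at about 70% in these data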;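 also: 0% = DMSO with NR2E3 transfected cells and 100% = cells lacking NR2E3 construct; higher means lower luciferase signal from less NR2E3 corepressor binding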
Target sequence (Q9Y5X4 whole entry, looked up, the tested form may be a part): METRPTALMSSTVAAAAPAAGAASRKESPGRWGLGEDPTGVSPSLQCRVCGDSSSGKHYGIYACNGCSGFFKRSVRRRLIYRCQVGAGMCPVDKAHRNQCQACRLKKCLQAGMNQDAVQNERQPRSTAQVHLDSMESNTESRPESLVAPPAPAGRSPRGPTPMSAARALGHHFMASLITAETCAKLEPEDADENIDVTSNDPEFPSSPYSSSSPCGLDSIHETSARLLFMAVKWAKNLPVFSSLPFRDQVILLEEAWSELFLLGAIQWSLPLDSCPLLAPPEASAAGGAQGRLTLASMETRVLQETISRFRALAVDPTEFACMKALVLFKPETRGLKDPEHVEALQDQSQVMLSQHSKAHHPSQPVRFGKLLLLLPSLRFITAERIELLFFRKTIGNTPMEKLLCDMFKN
Rev-erbA mod: modulators of human Rev-erb alpha DNA binding. activity, % at 10 µM. Rev-erbα–FITC-DNA binding, fluorescence polarization, 90 min. 370,000 compounds, 0.79% hits. P20393. AID 1259318;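 active = activity above about 14%, limit read from the data; passing the limit was not always enough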;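 also: 0% = DMSO wells with 35 nM protein and 100% = DMSO wells with 750 nM protein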
NR2E3 ag-2: NR2E3 (human) agonism | Q9Y5X4 | GST-NR2E3/biotin-RetCOR TR-FRET, 1536-well | inhibition of corepressor binding, % at 4.78 µM | 320,000 compounds, 0.12% hits;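 active = percent inhibition above the cutoff of mean plus 3 SD of all tested compounds, set per screening campaign, cut at about 20% in these data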;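 also: 0% = DMSO wells and 100% = biotin wells as full block of FRET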
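Material: NR2E3–RetCOR corepressor complex / Amount: 1.35 nM GST-NR2E3 / Medium: Tris pH 7.5 / Compound: single nominal compound dose of 4.8 µM / Incubation: 5 h at 4 °C / Technique: TR-FRET, Eu(K)-anti-GST donor, streptavidin-D2 acceptor, ex 340, em 617/671 nm / Read-out basis: percent loss of FRET ratio relative to control wells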
PG9 Ab binder: small molecules binding HIV-1 gp120 antibody PG9 | inhibition, % at 6.7 µM | TR-FRET gp120-PG9 antibody binding | 360,000 compounds, 0.43% hits; in the data active = inhibition above about 8.5%
NR2E3 ag confirm: confirmation of human NR2E3 agonists | shares compounds with NR2E3 ag-1 | CHO-S mammalian two-hybrid NR2E3-NCOR, luciferase luminescence | inhibition, % at 3.98 µM | 2,300 compounds, 51% hits | AID 624378;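 active = average inhibition above a cutoff equal to the mean inhibition of all tested compounds plus one SD, cut at about 70% in these data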;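 also: 0% = DMSO in NR2E3 cells and 100% = DMSO in cells lacking NR2E3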
VP16 counter: GAL4-VP16 reporter inhibition in NR2E3 agonist counterscreen | shares compounds with NR2E3 ag-1 | CHO-S GAL4-VP16 luciferase reporter, luminescence | inhibition, % at 3.98 µM | 2,300 compounds, 29% hits;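 active = mean inhibition above a cutoff equal to the average over all tested compounds plus one standard deviation, cut at about 70% in these data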;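 also: luciferase from a UAS reporter driven by GAL4-VP16 transactivation; 0% = DMSO with VP16-transfected cells and 100% = DMSO with cells lacking VP16; higher means less reporter light so more repression of VP16 activity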
* = called active by the depositor; . = no result given. In the library only some 1.6% were active in any assay of this set; here they are far more common.

SMILES	VLA-4 inh	NR2E3 ag-1	Rev-erbA mod	NR2E3 ag-2	PG9 Ab binder	NR2E3 ag confirm	VP16 counter
COc1ccc(CC(=O)Nc2c(C(N)=O)oc3ccccc23)cc1OC	3.9	-2.9	2.3	7.7	-1.7	.	.
Cc1ccc(NC(=O)C2CCN(S(=O)(=O)c3ccc(N4CCCC4=O)cc3)CC2)cc1Cl	4.1	107.4*	0.1	-3.6	-0.4	98.7*	90.5*
Cc1ccc(NC(=O)Cc2nn(C)c(=O)c3ccccc23)cc1F	11.0	54.4	5.3	3.6	-2.5	90.2*	75.0*
CC(=O)N1c2ccc(S(=O)(=O)N3CCC(C(=O)N4CCN(c5cccc(C(F)(F)F)c5)CC4)CC3)cc2CC1C (centres undefined)	-4.1	99.2*	5.7	-1.2	-1.5	88.6*	75.8*
Cc1ccc(/C=C2\SC(=S)N(CCCC(=O)Nc3cccnc3)C2=O)cc1	-3.7	90.8*	.	2.6	.	42.0	90.4*
C=CCn1c(C)cc(C(=O)CSc2nc3ccccc3[nH]2)c1C	0.7	64.3	-6.5	-1.7	4.2	33.3	-35.9
CCOC(=O)c1sc(N)c(C(=O)OC)c1C	-0.4	-21.9	-0.6	2.1	1.9	.	.
Cc1ccc(-c2nc(C3CCCN(S(=O)(=O)c4ccc(Cl)s4)C3)no2)cc1 (centres undefined)	.	.	0.6	.	.	.	.
C=C[C@@]1(C)CC(=O)[C@@]2(O)[C@](C)(O1)[C@@H](OC(C)=O)[C@@H](O)C1C(C)(C)CC[C@H](O)[C@@]12C (some centres undefined)	.	.	-8.6	.	.	.	.
COc1cc2sc3ccc(-c4ccc(N(C)C)nc4)cc3c(=O)c2cc1OC	-25.0	.	-18.2	4.4	0.8	.	.
CC(=O)c1cccc(N=c2scc(-c3ccc(S(=O)(=O)N4CCOCC4)cc3)n2CCO)c1	-21.0	68.0	-0.1	-0.7	-3.4	81.5*	77.1*
COc1ccc(CN(C)c2ccc(S(=O)(=O)N3CCN(C)CC3)cc2[N+](=O)[O-])cc1OC	-12.6	94.5*	-5.6	3.4	1.9	95.9*	84.8*
CCOC(=O)c1cnc(SCC(=O)Nc2cc(OC)ccc2OC)nc1N	11.2	68.7	-2.2	1.7	1.5	45.3	66.5
FC(F)Sc1ccc(NC(=S)N2CCN(c3ccccn3)CC2)cc1	.	61.3	3.1	.	-1.7	86.7*	45.3
CCCCCCCCN1C(=O)[C@@H](CC(=O)N2CCCCC2)C[C@@]2(C(=O)OC)C1=C[C@H](C(C)C)O[C@@H]2C1CC1	.	.	1.8	.	.	.	.
O=C(O)c1ccc(Cn2c(SCc3cc(=O)n4cc(Br)ccc4n3)nc3ccsc3c2=O)cc1	-5.7	.	-3.8	2.3	5.5	.	.
C=CCn1c(C)cc(C(=O)CN2C(=O)c3ccccc3S2(=O)=O)c1C	21.9	55.6	.	1.9	.	76.4*	33.7
Cc1cc(C)nc(-n2nc(C)cc2Nc2ccccc2)n1	-8.4	111.5*	-2.4	-2.7	1.3	11.8	5.7
CCn1c(-c2ccccc2)c[nH]c1=S	-3.6	12.0	11.2	4.5	-0.2	.	.
O=C1NC(=O)C(=Cc2ccccc2)N1	.	-8.3	4.9	.	0.0	.	.
Cc1cc(C(=O)CSc2nc3ccc(Cl)cc3[nH]2)c(C)n1CC1CCCO1 (centres undefined)	0.2	57.0	0.7	0.4	0.0	80.2*	63.8
COc1ccccc1NC(=O)COC(=O)c1oc2ccccc2c1C	-4.5	-12.1	1.6	-1.3	-2.2	.	.
COc1ccc(-n2c(COc3ccc(C)cc3)nnc2SCC(=O)Nc2ccc(S(=O)(=O)Nc3cc(C)nc(C)n3)cc2)cc1	.	.	0.3	.	.	.	.
NC1=CC(=O)c2cccc3cccc1c23	-24.4	.	.	-3.6	.	.	.
CC(OC(=O)OC1CCCCC1)OC(=O)C1=C(CSc2nnnn2CCN(C)C)CS[C@@H]2[C@H](NC(=O)Cc3csc(N)n3)C(=O)N12 (some centres undefined)	.	.	-7.1	.	.	.	.
SMILES	VLA-4 inh	NR2E3 ag-1	Rev-erbA mod	NR2E3 ag-2	PG9 Ab binder	NR2E3 ag confirm	VP16 counter
C=CS(=O)(=O)N(Cc1ccc(Cl)c(Cl)c1)C[C@@H](O)CO	.	52.4	.	.	.	17.6	20.7
COc1ccc(C(=O)Nc2cc3c(cc2OC)CCCC3)cc1Br	0.0	-21.8	3.8	3.8	2.3	.	.
COc1cc(OC)c(OC)cc1CNC(=O)c1cccc(S(=O)(=O)N2CCc3ccccc3C2)c1	.	90.9*	-3.4	.	0.9	95.8*	81.4*
COc1ccc(CCNC(=O)Cn2ncc3c2-c2cc(C)ccc2OC3)cc1	.	.	-5.9	.	.	.	.
COc1ccc(Cn2c(-c3ccco3)nc3c(c(=O)c4ccccc4n3C)c2=O)cc1	6.9	-0.3	-21.6	0.0	4.1	.	.
CN(C)c1ccc(C(=O)OCC(=O)NCCNC(=O)COC(=O)c2ccc(N(C)C)cc2)cc1	14.1	-7.1	6.4	-1.5	-3.7	.	.
CCCN1C(=O)/C(=C/c2c(NCCCOCC)nc3c(C)cccn3c2=O)SC1=S	.	-1.1	-3.3	.	0.0	.	.
S=C(NCc1ccc(Cl)cc1)OC1CCC12CCC(c1ccccc1)CC2 (centres undefined)	.	.	-0.6	.	.	.	.
O=C1C2C3C=CC(C3=C(c3ccccc3)c3ccccc3)C2C(=O)N1CCO (centres undefined)	0.3	10.1	3.5	0.1	-1.1	.	.
CC(=O)NC(c1ccccc1)c1cc([N+](=O)[O-])c2cccnc2c1O (centres undefined)	-4.2	57.2	4.5	-8.2	0.1	93.7*	30.7
Cc1cc(C)nc(/N=C(\N)Nc2ccc(OCCC(C)C)cc2)n1	16.2	53.0	-1.9	3.5	1.0	69.7	58.5
Cc1ccc(C(=O)OCC(=O)c2cc(C)n(CC3CCCO3)c2C)cc1 (centres undefined)	1.1	-26.3	-5.3	-2.8	-1.1	.	.
COC(=O)C1=C(C)N(Cc2ccc(Cl)cc2)C(=S)NC1c1ccc(OC)cc1 (centres undefined)	.	.	4.9	.	-0.9	.	.
CSc1ccc(CN2C(=O)C(F)(F)Oc3c(C(C)=O)cccc32)cc1	.	48.6	.	.	.	44.4	53.3
O=C1C=C(OCCF)CC(c2ccccc2C(F)(F)F)O1 (centres undefined)	.	.	-1.9	.	1.7	.	.
COc1cc2c(O)c3c(c(-c4ccc5c(c4)OCO5)c2cc1OC)C(=O)OC3	12.9	81.7*	-2.5	2.1	-1.8	99.4*	42.6
COC(=O)[C@]1(CNC(=O)Nc2ccc(C)c(Cl)c2)CC(=O)N(C)[C@@H]1c1ccccc1	.	.	2.2	.	.	.	.
Cc1c(NC(=O)c2ccc(N3CCCC3)c([N+](=O)[O-])c2)cccc1-c1nc2ccccc2s1	-25.8	-39.4	4.5	0.1	-1.1	.	.
O=C(COc1ccccc1F)Nc1ccc2c(c1)OCCO2	4.6	73.5*	-1.9	3.7	1.0	9.5	-5.9
CC(O)(c1ccncc1)c1nc(-c2cccc(C(F)(F)F)c2)cs1 (centres undefined)	.	84.7*	-4.0	.	1.1	93.2*	74.3*
